In ChEMBL document CHEMBL5143669, “Stapled peptides as scaffolds for developing radiotracers for intracellular targets: Preliminary evaluation of a radioiodinated MDM2-binding stapled peptide in the SJSA-1 osteosarcoma model” (Bioorg Med Chem Lett, 2022):
Values belong to the molecule of their own block, whether it stands above or below them.

Assays:
[1] = Metabolic stability in athymic mouse plasma assessed as intact labeled peptide level at 3.7 MBq, iv after 4 hrs by RP-HPLC; format: ADME, organism-based
Procedure, shortened: (§1)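 Tumor-free athymic mice were given 131I-labeled peptide via tail vein. Plasma was collected at 2 and 4 h (n = 2 per time) and analysed by RP-HPLC on an RP-18 column with an ethanol/0.05 M sodium acetate pH 5.5 gradient at 1 mL/min; intact fraction taken as percentage of plasma radioactivity.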

[2] = Metabolic stability in athymic mouse plasma assessed as intact labeled peptide level at 3.7 MBq, iv after 2 hrs by RP-HPLC; format: ADME, organism-based; procedure, shortened: as §1
[3] = Lipophilicity, logD of the compound using n-octanol and phosphate-buffered saline at pH 7.4 by the shake flask method; format: physicochemical
Procedure, shortened: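 Shake-flask partition of the 125I-labeled peptide between n-octanol and PBS pH 7.4; logD from n = 4.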

[4] = molecular target: T1, E3 ubiquitin-protein ligase Mdm2 (Homo sapiens, UniProt Q00987); assay: Binding affinity to MDM2 (unknown origin)
T1 sequence (Q00987 whole entry): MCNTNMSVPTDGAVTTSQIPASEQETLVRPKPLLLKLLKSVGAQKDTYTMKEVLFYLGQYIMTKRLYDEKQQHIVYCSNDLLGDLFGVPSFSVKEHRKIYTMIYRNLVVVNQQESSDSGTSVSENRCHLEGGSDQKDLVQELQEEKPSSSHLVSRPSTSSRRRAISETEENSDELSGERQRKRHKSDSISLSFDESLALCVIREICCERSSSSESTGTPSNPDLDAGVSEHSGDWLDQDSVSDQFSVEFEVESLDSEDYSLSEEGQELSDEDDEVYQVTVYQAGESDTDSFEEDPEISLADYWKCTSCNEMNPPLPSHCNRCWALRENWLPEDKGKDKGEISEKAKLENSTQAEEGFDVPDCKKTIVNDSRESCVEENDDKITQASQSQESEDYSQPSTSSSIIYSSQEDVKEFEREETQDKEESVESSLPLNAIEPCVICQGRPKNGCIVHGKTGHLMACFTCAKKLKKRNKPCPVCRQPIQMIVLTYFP

[5] = molecular target: T1, E3 ubiquitin-protein ligase Mdm2; assay: Binding affinity to recombinant human MDM2 by using 5-FAM-PMDM6 by fluorescence polarization based assay

- Stability [1]: 80%
- Stability [2]: 68%
SMILES: CC(=O)NC(CCCCNC(=O)c1cccc([131I])c1)C(=O)NCCCCCC(=O)N[C@H](C(=O)N[C@@H](CO)C(=O)N[C@@H](Cc1ccccc1)C(=O)N[C@@]1(C)CCCCCC/C=C/CCC[C@@](C)(C(=O)N[C@@H](CCC(=O)O)C(=O)N[C@@H](CC(N)=O)C(=O)N[C@@H](Cc2ccccc2)C(N)=O)NC(=O)[C@H](CC(C)C)NC(=O)[C@H](CC(C)C)NC(=O)[C@H](C)NC(=O)[C@H](Cc2c[nH]c3ccccc23)NC(=O)[C@H](Cc2ccc(O)cc2)NC(=O)[C@H](CCC(=O)O)NC1=O)[C@@H](C)O (stereo not given in full)

- logD [3]: 1.45
SMILES: CC(=O)NC(CCCCNC(=O)c1cccc(I)c1)C(=O)NCCCCCC(=O)N[C@H](C(=O)N[C@@H](CO)C(=O)N[C@@H](Cc1ccccc1)C(=O)N[C@@]1(C)CCCCCC/C=C/CCC[C@@](C)(C(=O)N[C@@H](CCC(=O)O)C(=O)N[C@@H](CC(N)=O)C(=O)N[C@@H](Cc2ccccc2)C(N)=O)NC(=O)[C@H](CC(C)C)NC(=O)[C@H](CC(C)C)NC(=O)[C@H](C)NC(=O)[C@H](Cc2c[nH]c3ccccc23)NC(=O)[C@H](Cc2ccc(O)cc2)NC(=O)[C@H](CCC(=O)O)NC1=O)[C@@H](C)O (stereo not given in full)

- Kd [4]: 15.1 nM
- IC50 [5]: 2.8 nM
SMILES: CC(=O)N[C@@H](CCCCN)C(=O)NCCCCCC(=O)N[C@H](C(=O)N[C@@H](CO)C(=O)N[C@@H](Cc1ccccc1)C(=O)N[C@]1(C)CCCCCC/C=C/CCC[C@@](C)(C(=O)N[C@@H](CCC(=O)O)C(=O)N[C@@H](CC(N)=O)C(=O)N[C@@H](Cc2ccccc2)C(N)=O)NC(=O)[C@H](CC(C)C)NC(=O)[C@H](CC(C)C)NC(=O)[C@H](C)NC(=O)[C@H](Cc2c[nH]c3ccccc23)NC(=O)[C@H](Cc2ccc(O)cc2)NC(=O)[C@H](CCC(=O)O)NC1=O)[C@@H](C)O
